According to ChEMBL document CHEMBL4393705, “New chalcone-sulfonamide hybrids exhibiting anticancer and antituberculosis activity” (Eur J Med Chem, 2019):

Experiments:
SK-OV-3 = assay: Anticancer activity against human SKOV3 cells assessed as cell growth inhibition measured after 48 hrs by SRB assay; format: functional; settings: SK-OV-3, 48 h
Method in brief: (§1)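 NCI 60-cell screen, five-dose mode at 100, 10, 1.0, 0.1 and 0.01 µM. Cells grown in RPMI-1640 with 5% FBS and 2 mM L-glutamine, seeded and held 24 h at 37°C, 5% CO2, then exposed for 48 h. Fixed with cold TCA (10% final), stained with 0.4% SRB and read at 515 nm. Time-zero plates were used. GI50 is the concentration giving 50% lower net protein increase than control.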

CCRF-CEM = assay: Anticancer activity against human CCRF-CEM cells assessed as cell growth inhibition measured after 48 hrs by SRB assay; format: functional
Method in brief: (§2)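 NCI-60 five-dose screen at 100, 10, 1.0, 0.1 and 0.01 µM final. Cells in RPMI-1640 with 5% FBS and 2 mM glutamine were seeded 24 h ahead at 37°C, 5% CO2. Compound exposure was 48 h, followed by TCA fixation and SRB staining, read at 515 nm. GI50 is the concentration giving 50% lower net protein increase than control, using time-zero plates.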

HL-60 = assay: Anticancer activity against human HL60 cells assessed as cell growth inhibition measured after 48 hrs by SRB assay; format: functional; settings: HL-60, 48 h; for CC50: read-out: LC50 (the source's name); method in brief: as §2
K562 = assay: Anticancer activity against human K562 cells assessed as cell growth inhibition measured after 48 hrs by SRB assay; format: functional; settings: K562, 48 h; for CC50: read-out: LC50 (the source's name); method in brief: as §2
HOP-92 = assay: Anticancer activity against human HOP92 cells assessed as cell growth inhibition measured after 48 hrs by SRB assay; format: functional; settings: HOP-92, 48 h; method in brief: as §2
NCI-H23 = assay: Anticancer activity against human NCI-H23 cells assessed as cell growth inhibition measured after 48 hrs by SRB assay; format: functional; settings: NCI-H23, 48 h; method in brief: as §2
NCI-H522 = assay: Anticancer activity against human NCI-H522 cells assessed as cell growth inhibition measured after 48 hrs by SRB assay; format: functional; settings: NCI-H522, 48 h; for CC50: read-out: LC50 (the source's name); method in brief: as §2
COLO 205 = assay: Anticancer activity against human COLO205 cells assessed as cell growth inhibition measured after 48 hrs by SRB assay; format: functional; settings: COLO 205, 48 h; method in brief: as §2
HCT-116 = assay: Anticancer activity against human HCT116 cells assessed as cell growth inhibition measured after 48 hrs by SRB assay; format: functional; settings: HCT-116, 48 h; method in brief: as §2
HCT-15 = assay: Anticancer activity against human HCT15 cells assessed as cell growth inhibition measured after 48 hrs by SRB assay; format: functional; settings: HCT-15, 48 h; method in brief: as §2
KM12 = assay: Anticancer activity against human KM12 cells assessed as cell growth inhibition measured after 48 hrs by SRB assay; format: functional; settings: KM12, 48 h; method in brief: as §2
SF-268 = assay: Anticancer activity against human SF268 cells assessed as cell growth inhibition measured after 48 hrs by SRB assay; format: functional; settings: SF-268, 48 h; method in brief: as §2
SF-295 = assay: Anticancer activity against human SF295 cells assessed as cell growth inhibition measured after 48 hrs by SRB assay; format: functional; settings: SF-295, 48 h; method in brief: as §2
SF-539 = assay: Anticancer activity against human SF539 cells assessed as cell growth inhibition measured after 48 hrs by SRB assay; format: functional; settings: SF-539, 48 h; for CC50: read-out: LC50 (the source's name); method in brief: as §1
SNB-19 = assay: Anticancer activity against human SNB19 cells assessed as cell growth inhibition measured after 48 hrs by SRB assay; format: functional; settings: SNB-19, 48 h; method in brief: as §1
SK-MEL-2 = assay: Anticancer activity against human SK-MEL-2 cells assessed as cell growth inhibition measured after 48 hrs by SRB assay; format: functional; settings: SK-MEL-2, 48 h; for CC50: read-out: LC50 (the source's name); method in brief: as §1
SK-MEL-28 = assay: Anticancer activity against human SK-MEL-28 cells assessed as cell growth inhibition measured after 48 hrs by SRB assay; format: functional; settings: SK-MEL-28, 48 h; for CC50: read-out: LC50 (the source's name); method in brief: as §1
SK-MEL-5 = assay: Anticancer activity against human SK-MEL-5 cells assessed as cell growth inhibition measured after 48 hrs by SRB assay; format: functional; settings: SK-MEL-5, 48 h; for CC50: read-out: LC50 (the source's name); method in brief: as §1
UACC-257 = assay: Anticancer activity against human UACC257 cells assessed as cell growth inhibition measured after 48 hrs by SRB assay; format: functional; settings: UACC-257, 48 h; for CC50: read-out: LC50 (the source's name); method in brief: as §1
UACC-62 = assay: Anticancer activity against human UACC62 cells assessed as cell growth inhibition measured after 48 hrs by SRB assay; format: functional; settings: UACC-62, 48 h; for CC50: read-out: LC50 (the source's name); method in brief: as §1
IGROV-1 = assay: Anticancer activity against human IGROV1 cells assessed as cell growth inhibition measured after 48 hrs by SRB assay; format: functional; settings: IGROV-1, 48 h; method in brief: as §2
786-0 = assay: Anticancer activity against human 786-O cells assessed as cell growth inhibition measured after 48 hrs by SRB assay; format: functional; settings: 786-0, 48 h; for CC50: read-out: LC50 (the source's name); method in brief: as §2
A498 = assay: Anticancer activity against human A498 cells assessed as cell growth inhibition measured after 48 hrs by SRB assay; format: functional; settings: A498, 48 h; for CC50: read-out: LC50 (the source's name); method in brief: as §2
SN12C = assay: Anticancer activity against human SN12C cells assessed as cell growth inhibition measured after 48 hrs by SRB assay; format: functional; method in brief: as §1
TK-10 = assay: Anticancer activity against human TK10 cells assessed as cell growth inhibition measured after 48 hrs by SRB assay; format: functional; settings: TK-10, 48 h; for CC50: read-out: LC50 (the source's name); method in brief: as §1
DU-145 = assay: Anticancer activity against human DU145 cells assessed as cell growth inhibition measured after 48 hrs by SRB assay; format: functional; settings: DU-145, 48 h; method in brief: as §2
MCF7 = assay: Anticancer activity against human MCF7 cells assessed as cell growth inhibition measured after 48 hrs by SRB assay; format: functional; settings: MCF7, 48 h; method in brief: as §2
MDA-MB-231 = assay: Anticancer activity against human MDA-MB-231 cells assessed as cell growth inhibition measured after 48 hrs by SRB assay; format: functional; settings: MDA-MB-231, 48 h; method in brief: as §2
NIH3T3 = assay: Cytotoxicity against mouse 3T3 cells assessed as cell viability measured after 48 hrs by MTT assay; format: cell-based; settings: nih3t3, 48 h
Method in brief: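 3T3 fibroblasts in DMEM with 10% FBS and penicillin-streptomycin, seeded at 10^4 cells/well 24 h prior. Exposed 48 h to two-fold serial dilutions from a 100 mg/mL DMSO stock. MTT (5 mg/mL in PBS) added for 1.5 h, formazan dissolved in DMSO, read at 530 nm. Duplicate runs on different days. Value interpolated between DMSO (100%) and cycloheximide (0%) controls.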

COc1ccc(C(=O)/C=C/c2ccc(Cl)cc2)cc1S(N)(=O)=O
GI50 (SK-OV-3): 5.96 µM
LC50 (concentration killing 50% of cells relative to time zero) (SK-OV-3): 43.1 µM
GI50 (CCRF-CEM): 3.34 µM
LC50 (CCRF-CEM): > 100 µM
GI50 (HL-60): 3.08 µM
CC50 (HL-60): > 100 µM
GI50 (K562): 0.57 µM
CC50 (K562): > 100 µM
GI50 (HOP-92): 2.14 µM
LC50 (HOP-92): 21.4 µM
GI50 (NCI-H23): 2.54 µM
LC50 (NCI-H23): 40.9 µM
GI50 (NCI-H522): 1.93 µM
CC50 (NCI-H522): 12.1 µM
GI50 (COLO 205): 2.03 µM
LC50 (concentration giving 50% net cell kill) (COLO 205): 17.4 µM
GI50 (HCT-116): 1.36 µM
LC50 (concentration killing 50% of cells present at start) (HCT-116): 5.36 µM
GI50 (HCT-15): 2.14 µM
LC50 (concentration killing 50% of cells) (HCT-15): 59.3 µM
GI50 (KM12): 1.73 µM
LC50 (lethal concentration, 50% net cell kill) (KM12): 8.26 µM
GI50 (SF-268): 3.13 µM
LC50 (concentration giving 50% net cell kill) (SF-268): 38.3 µM
GI50 (SF-295): 3.04 µM
LC50 (SF-295): 31.9 µM
GI50 (SF-539): 1.6 µM
CC50 (SF-539): 6.82 µM
GI50 (SNB-19): 3.1 µM
LC50 (SNB-19): 33.4 µM
GI50 (SK-MEL-2): 12.4 µM
CC50 (SK-MEL-2): 53.2 µM
GI50 (SK-MEL-28): 3.24 µM
CC50 (SK-MEL-28): 37.2 µM
GI50 (SK-MEL-5): 5.69 µM
CC50 (SK-MEL-5): 42.7 µM
GI50 (UACC-257): 12.2 µM
CC50 (UACC-257): 50.8 µM
GI50 (UACC-62): 4.88 µM
CC50 (UACC-62): 44.8 µM
GI50 (IGROV-1): 2.67 µM
LC50 (concentration giving 50% net cell kill) (IGROV-1): 48.1 µM
GI50 (786-0): 1.74 µM
CC50 (786-0): 7.82 µM
GI50 (A498): 10.4 µM
CC50 (A498): 47.1 µM
GI50 (SN12C): 2.72 µM
LC50 (concentration giving 50% net cell kill) (SN12C): 31.5 µM
GI50 (TK-10): 2.47 µM
CC50 (TK-10): 27.5 µM
GI50 (DU-145): 3.42 µM
LC50 (DU-145): 36.3 µM
GI50 (MCF7): 1.3 µM
LC50 (MCF7): > 100 µM
GI50 (MDA-MB-231): 3.48 µM
LC50 (MDA-MB-231): 40.1 µM
LC50 (NIH3T3): 4.1 µM

COc1ccc(C(=O)/C=C/c2ccc(Cl)cc2)cc1S(=O)(=O)Nc1c(N)nc(SC)[nH]c1=O
GI50 (SK-OV-3): 3.65 µM
LC50 (concentration killing 50% of cells relative to time zero) (SK-OV-3): 36.6 µM
GI50 (CCRF-CEM): 2.66 µM
LC50 (CCRF-CEM): > 100 µM
GI50 (HL-60): 3.2 µM
CC50 (HL-60): > 100 µM
GI50 (K562): 2.77 µM
CC50 (K562): > 100 µM
GI50 (HOP-92): 2.59 µM
LC50 (HOP-92): 32.6 µM
GI50 (NCI-H23): 2.53 µM
LC50 (NCI-H23): 40.4 µM
GI50 (NCI-H522): 1.88 µM
CC50 (NCI-H522): 8.83 µM
GI50 (COLO 205): 1.76 µM
LC50 (concentration giving 50% net cell kill) (COLO 205): 6.68 µM
GI50 (HCT-116): 1.56 µM
LC50 (concentration killing 50% of cells present at start) (HCT-116): 5.55 µM
GI50 (HCT-15): 3.24 µM
LC50 (concentration killing 50% of cells) (HCT-15): 83.9 µM
GI50 (KM12): 2.09 µM
LC50 (lethal concentration, 50% net cell kill) (KM12): 9.76 µM
GI50 (SF-268): 2.69 µM
LC50 (concentration giving 50% net cell kill) (SF-268): 36.1 µM
GI50 (SF-295): 2.72 µM
LC50 (SF-295): 34.7 µM
GI50 (SF-539): 2.1 µM
CC50 (SF-539): 15.1 µM
GI50 (SNB-19): 2.52 µM
LC50 (SNB-19): 32.2 µM
GI50 (SK-MEL-2): 12.8 µM
CC50 (SK-MEL-2): 61.1 µM
GI50 (SK-MEL-28): 2.1 µM
CC50 (SK-MEL-28): 17 µM
GI50 (SK-MEL-5): 2.72 µM
CC50 (SK-MEL-5): 32 µM
GI50 (UACC-257): 8.27 µM
CC50 (UACC-257): 50.1 µM
GI50 (UACC-62): 2.33 µM
CC50 (UACC-62): 27.4 µM
GI50 (IGROV-1): 3.25 µM
LC50 (concentration giving 50% net cell kill) (IGROV-1): 80.2 µM
GI50 (786-0): 1.95 µM
CC50 (786-0): 8.74 µM
GI50 (A498): 10.6 µM
CC50 (A498): 47.6 µM
GI50 (SN12C): 3.45 µM
LC50 (concentration giving 50% net cell kill) (SN12C): 73.4 µM
GI50 (TK-10): 2.98 µM
CC50 (TK-10): 32.3 µM
GI50 (DU-145): 3.58 µM
LC50 (DU-145): 33.9 µM
GI50 (MCF7): 1.97 µM
LC50 (MCF7): > 100 µM
GI50 (MDA-MB-231): 3.42 µM
LC50 (MDA-MB-231): 40.3 µM
LC50 (NIH3T3): 13 µM
